# Laboratory results: the M2OR odorant receptor database
# How the values were obtained:
# Details in all cases: stereoisomer not certain
# UniProt Q8VGX8 = molecular target: T1, UniProt Q8VGX8
# T1 sequence (whole entry): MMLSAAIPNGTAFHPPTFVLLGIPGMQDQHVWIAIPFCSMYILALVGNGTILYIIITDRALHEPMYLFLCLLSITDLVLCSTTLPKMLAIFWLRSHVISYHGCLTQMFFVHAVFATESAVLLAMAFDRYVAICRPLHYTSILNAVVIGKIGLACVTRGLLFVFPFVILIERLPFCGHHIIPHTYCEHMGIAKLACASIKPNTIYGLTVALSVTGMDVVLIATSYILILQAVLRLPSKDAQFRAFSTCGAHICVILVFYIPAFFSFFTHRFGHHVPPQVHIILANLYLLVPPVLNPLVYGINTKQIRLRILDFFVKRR
# Summary of the method: (§1)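 Transient luciferase assays in mammalian cell lines were common, though methods varied by source. The values come from published papers and their supplementary material, with extra details from the original authors when needed. Responsive refers to a measured signal the original authors judged statistically different from baseline, and non-responsive (inactive) to the remainder.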
# UniProt Q8VGY6 = molecular target: T2, UniProt Q8VGY6
# T2 sequence (whole entry): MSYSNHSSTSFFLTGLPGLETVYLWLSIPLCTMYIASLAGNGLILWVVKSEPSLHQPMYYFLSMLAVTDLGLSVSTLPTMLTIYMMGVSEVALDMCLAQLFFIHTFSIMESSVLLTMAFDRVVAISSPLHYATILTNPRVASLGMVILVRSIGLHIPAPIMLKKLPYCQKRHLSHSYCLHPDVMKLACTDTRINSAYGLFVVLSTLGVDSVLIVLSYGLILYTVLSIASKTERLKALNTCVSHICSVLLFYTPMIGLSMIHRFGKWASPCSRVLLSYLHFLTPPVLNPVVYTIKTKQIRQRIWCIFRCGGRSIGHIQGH
# Summary of the method: as §1
# UniProt Q8VGZ2 = molecular target: T3, UniProt Q8VGZ2
# T3 sequence (whole entry): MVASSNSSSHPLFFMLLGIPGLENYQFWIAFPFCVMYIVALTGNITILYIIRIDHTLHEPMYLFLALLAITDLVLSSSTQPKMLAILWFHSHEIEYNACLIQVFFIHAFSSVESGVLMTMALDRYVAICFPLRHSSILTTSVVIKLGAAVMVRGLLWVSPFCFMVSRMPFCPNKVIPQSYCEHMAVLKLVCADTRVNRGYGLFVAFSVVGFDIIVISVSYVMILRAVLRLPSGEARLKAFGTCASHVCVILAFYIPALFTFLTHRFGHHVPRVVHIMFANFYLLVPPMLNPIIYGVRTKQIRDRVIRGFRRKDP
# Summary of the method: as §1
# UniProt Q8VGZ7 = molecular target: T4, UniProt Q8VGZ7
# T4 sequence (whole entry): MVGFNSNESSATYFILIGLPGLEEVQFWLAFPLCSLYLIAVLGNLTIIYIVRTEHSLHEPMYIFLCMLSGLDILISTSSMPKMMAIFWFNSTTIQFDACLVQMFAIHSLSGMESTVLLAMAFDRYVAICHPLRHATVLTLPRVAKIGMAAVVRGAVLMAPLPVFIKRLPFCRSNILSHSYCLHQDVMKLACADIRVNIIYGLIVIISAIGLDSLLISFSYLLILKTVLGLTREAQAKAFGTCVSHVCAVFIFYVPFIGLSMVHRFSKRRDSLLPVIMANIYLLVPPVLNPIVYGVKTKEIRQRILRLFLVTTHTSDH
# Summary of the method: as §1
# UniProt Q8VH10 = molecular target: T5, UniProt Q8VH10
# T5 sequence (whole entry): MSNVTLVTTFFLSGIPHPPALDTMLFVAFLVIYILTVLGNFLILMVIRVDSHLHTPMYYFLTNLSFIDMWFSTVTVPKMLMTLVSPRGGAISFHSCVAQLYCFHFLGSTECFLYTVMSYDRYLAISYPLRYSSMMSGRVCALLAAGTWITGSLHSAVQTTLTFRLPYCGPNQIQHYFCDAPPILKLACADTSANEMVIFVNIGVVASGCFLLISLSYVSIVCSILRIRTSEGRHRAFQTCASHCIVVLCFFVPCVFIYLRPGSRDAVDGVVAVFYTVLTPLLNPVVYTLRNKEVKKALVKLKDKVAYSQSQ
# Summary of the method: as §1
# UniProt Q8VH16 = molecular target: T6, UniProt Q8VH16
# T6 sequence (whole entry): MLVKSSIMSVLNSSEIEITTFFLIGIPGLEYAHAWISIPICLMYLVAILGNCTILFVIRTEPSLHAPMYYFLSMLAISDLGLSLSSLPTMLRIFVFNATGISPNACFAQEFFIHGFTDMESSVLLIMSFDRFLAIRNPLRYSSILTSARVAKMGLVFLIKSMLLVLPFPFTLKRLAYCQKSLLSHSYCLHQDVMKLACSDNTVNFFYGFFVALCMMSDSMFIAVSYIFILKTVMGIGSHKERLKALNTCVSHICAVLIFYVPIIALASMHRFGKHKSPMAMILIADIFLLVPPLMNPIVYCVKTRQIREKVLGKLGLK
# Summary of the method: as §1
# UniProt Q8VH20 = molecular target: T7, UniProt Q8VH20
# T7 sequence (whole entry): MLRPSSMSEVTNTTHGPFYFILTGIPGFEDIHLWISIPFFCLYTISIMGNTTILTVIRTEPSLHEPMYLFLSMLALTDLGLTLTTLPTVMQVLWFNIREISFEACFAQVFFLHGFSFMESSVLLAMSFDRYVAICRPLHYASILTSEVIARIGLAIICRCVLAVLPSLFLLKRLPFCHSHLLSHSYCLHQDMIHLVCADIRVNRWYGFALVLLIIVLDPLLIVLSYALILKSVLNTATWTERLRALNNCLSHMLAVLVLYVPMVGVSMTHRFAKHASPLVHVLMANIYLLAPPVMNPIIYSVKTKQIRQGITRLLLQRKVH
# Summary of the method: as §1
# UniProt Q8VH21 = molecular target: T8, UniProt Q8VH21
# T8 sequence (whole entry): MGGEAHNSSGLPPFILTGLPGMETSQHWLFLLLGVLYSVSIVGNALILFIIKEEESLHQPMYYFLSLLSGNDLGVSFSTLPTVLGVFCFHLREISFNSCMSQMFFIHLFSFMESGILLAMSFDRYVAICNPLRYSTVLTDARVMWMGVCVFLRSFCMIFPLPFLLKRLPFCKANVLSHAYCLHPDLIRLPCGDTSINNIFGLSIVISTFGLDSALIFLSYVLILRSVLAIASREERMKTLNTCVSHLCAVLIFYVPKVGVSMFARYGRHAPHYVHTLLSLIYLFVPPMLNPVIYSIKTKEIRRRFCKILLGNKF
# Summary of the method: as §1
# UniProt Q924H8 = molecular target: T9, UniProt Q924H8
# T9 sequence (whole entry): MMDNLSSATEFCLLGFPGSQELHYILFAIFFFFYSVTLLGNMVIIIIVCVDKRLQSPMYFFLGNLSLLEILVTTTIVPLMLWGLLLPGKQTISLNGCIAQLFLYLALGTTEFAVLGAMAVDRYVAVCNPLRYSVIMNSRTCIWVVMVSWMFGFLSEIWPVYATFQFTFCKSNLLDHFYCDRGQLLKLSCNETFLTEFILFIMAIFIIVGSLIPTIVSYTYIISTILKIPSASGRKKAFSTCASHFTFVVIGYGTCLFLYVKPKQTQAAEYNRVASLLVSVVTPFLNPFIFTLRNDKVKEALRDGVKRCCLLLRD
# Summary of the method: as §1
# UniProt Q9EPN9 = molecular target: T10, UniProt Q9EPN9
# T10 sequence (whole entry): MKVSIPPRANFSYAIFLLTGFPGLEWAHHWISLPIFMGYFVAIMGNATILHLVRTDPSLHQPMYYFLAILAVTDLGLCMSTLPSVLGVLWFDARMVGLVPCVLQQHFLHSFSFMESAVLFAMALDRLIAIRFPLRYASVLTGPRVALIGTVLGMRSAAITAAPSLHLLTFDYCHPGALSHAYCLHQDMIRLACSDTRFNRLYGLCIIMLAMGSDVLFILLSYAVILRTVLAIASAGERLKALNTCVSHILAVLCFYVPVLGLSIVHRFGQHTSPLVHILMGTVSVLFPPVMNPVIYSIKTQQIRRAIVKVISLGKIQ
# Summary of the method: as §1
# UniProt Q9R0K2 = molecular target: UniProt Q9R0K2
# Sequence of UniProt Q9R0K2 (Q9R0K2 as listed by the source): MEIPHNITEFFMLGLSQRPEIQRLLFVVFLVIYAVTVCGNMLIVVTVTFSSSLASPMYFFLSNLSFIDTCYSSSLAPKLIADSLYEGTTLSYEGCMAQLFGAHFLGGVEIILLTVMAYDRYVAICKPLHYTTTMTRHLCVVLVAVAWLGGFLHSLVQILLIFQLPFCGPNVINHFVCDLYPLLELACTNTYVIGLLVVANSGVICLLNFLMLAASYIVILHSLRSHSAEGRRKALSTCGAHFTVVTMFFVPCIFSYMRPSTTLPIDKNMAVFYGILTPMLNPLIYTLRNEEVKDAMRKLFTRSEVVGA
# Summary of the method: as §1
# UniProt Q9WU86 = molecular target: T11, UniProt Q9WU86
# T11 sequence (whole entry): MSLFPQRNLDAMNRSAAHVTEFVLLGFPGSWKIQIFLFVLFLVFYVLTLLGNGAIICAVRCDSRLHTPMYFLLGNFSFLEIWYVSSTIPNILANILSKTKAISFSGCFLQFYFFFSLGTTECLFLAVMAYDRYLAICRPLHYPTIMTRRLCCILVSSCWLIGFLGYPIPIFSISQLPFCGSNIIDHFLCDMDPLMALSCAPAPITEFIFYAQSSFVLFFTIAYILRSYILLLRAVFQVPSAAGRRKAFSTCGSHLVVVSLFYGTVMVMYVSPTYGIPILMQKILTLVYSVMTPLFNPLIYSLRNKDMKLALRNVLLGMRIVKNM
# Summary of the method: as §1
# UniProt Q8VH18 = molecular target: T12, UniProt Q8VH18
# T12 sequence (whole entry): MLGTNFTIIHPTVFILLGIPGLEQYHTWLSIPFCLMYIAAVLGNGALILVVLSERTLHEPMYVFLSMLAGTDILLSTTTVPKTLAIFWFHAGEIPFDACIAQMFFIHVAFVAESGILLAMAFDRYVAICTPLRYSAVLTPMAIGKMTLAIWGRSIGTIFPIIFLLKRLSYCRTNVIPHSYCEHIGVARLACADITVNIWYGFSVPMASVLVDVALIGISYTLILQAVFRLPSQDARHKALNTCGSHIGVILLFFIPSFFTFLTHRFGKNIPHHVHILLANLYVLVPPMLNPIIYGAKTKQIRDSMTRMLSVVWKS
# Summary of the method: as §1
# UniProt Q924X8 = molecular target: T13, UniProt Q924X8
# T13 sequence (whole entry): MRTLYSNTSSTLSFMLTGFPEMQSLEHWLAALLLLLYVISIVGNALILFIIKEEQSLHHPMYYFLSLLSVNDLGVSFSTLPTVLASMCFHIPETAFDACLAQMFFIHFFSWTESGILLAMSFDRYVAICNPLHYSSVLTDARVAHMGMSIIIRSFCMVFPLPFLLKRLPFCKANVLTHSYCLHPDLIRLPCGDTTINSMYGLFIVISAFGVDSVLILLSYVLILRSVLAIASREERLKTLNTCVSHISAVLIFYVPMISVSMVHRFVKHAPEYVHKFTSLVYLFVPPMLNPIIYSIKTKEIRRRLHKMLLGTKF
# Summary of the method: as §1
# UniProt Q99NH4 = molecular target: T14, UniProt Q99NH4
# T14 sequence (whole entry): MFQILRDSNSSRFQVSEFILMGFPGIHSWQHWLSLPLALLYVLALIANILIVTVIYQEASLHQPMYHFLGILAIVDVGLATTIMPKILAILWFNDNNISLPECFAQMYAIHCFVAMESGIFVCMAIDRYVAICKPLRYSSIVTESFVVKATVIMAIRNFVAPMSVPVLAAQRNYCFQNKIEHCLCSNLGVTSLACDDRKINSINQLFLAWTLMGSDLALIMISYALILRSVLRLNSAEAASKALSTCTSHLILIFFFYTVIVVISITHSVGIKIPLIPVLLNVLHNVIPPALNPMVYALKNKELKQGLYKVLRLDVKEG
# Summary of the method: as §1
# UniProt Q9WU94 = molecular target: T15, UniProt Q9WU94
# T15 sequence (whole entry): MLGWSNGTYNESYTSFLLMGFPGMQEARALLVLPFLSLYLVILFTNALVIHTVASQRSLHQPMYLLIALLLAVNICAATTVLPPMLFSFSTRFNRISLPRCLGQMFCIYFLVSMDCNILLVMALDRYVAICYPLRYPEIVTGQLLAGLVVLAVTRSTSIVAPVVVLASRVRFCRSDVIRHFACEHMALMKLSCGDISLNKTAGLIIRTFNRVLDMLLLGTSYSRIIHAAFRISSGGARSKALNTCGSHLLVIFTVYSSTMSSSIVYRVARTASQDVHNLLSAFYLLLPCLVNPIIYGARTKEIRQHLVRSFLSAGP
# Summary of the method: as §1
# UniProt Q9WVD7 = molecular target: T16, UniProt Q9WVD7
# T16 sequence (whole entry): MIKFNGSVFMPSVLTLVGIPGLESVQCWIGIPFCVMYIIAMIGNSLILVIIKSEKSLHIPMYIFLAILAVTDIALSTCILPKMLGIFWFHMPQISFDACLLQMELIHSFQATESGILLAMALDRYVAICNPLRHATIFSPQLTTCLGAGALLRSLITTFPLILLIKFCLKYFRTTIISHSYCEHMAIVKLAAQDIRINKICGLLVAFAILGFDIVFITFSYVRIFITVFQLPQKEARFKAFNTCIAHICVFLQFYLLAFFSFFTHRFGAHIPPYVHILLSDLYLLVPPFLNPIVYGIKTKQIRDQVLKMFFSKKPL
# Summary of the method: as §1
# 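Also: active if original authors judged signal statistically different from baseline.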
Compound,odorant receptor agonist call (UniProt Q8VGX8),odorant receptor agonist call (UniProt Q8VGY6),odorant receptor agonist call (UniProt Q8VGZ2),odorant receptor agonist call (UniProt Q8VGZ7),odorant receptor agonist call (UniProt Q8VH10),odorant receptor agonist call (UniProt Q8VH16),odorant receptor agonist call (UniProt Q8VH20),odorant receptor agonist call (UniProt Q8VH21),odorant receptor agonist call (UniProt Q924H8),odorant receptor agonist call (UniProt Q9EPN9),odorant receptor agonist call (UniProt Q9R0K2),odorant receptor agonist call (UniProt Q9WU86),odorant receptor agonist call (UniProt Q8VH18),odorant receptor agonist call (UniProt Q924X8),odorant receptor agonist call (UniProt Q99NH4),odorant receptor agonist call (UniProt Q9WU94),odorant receptor agonist call (UniProt Q9WVD7)
C=C(C)C1CCC(C)C(=O)C1 (configuration not stated),inactive,inactive,inactive,inactive,inactive,inactive,inactive,inactive,inactive,inactive,inactive,inactive,,,,,
CCCCCCCO,inactive,inactive,inactive,inactive,inactive,inactive,inactive,inactive,inactive,inactive,inactive,inactive,inactive,inactive,inactive,inactive,inactive
CCCCCCC(C)=O,inactive,inactive,inactive,inactive,inactive,inactive,inactive,inactive,inactive,inactive,inactive,inactive,,,,,
CCCCC(=O)O,inactive,inactive,inactive,inactive,inactive,inactive,inactive,active,inactive,inactive,inactive,inactive,,inactive,inactive,inactive,inactive
